High-throughput results as filed in PubChem.
HSV augment: HSV replication enhancement; HSV replication augmentation in cells, fold increase; maximum fold increase; 220,000 tested, 0.005% active; in the data active = maximum fold increase above about 1.5; inconclusive = no clear call, values can overlap the other calls; tested in PC3 cells
HSF1 inhib: HSF1 inhibition; NIH3T3-HGL HSE-luciferase, MG132-induced, luminescence 8 h; stronger effect = lower value; 300,000 tested, 0.77% active; AID 2098; activity change, negative = inhibition, % at 7.5 µM (by protocol);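 active = more than half of replicate wells show activity change below -50%, luminescence cut by over half; inconclusive = some wells, but at most half, below -50%; inactive = no replicate well below -50%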;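 also: luciferase reports HSF-1 transcriptional activity via heat shock element; 0% = median of DMSO wells and -100% = zero luminescence signal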
Mdm2 ligase inh: blocks human Mdm2 ubiquitin ligase activity. Q00987. cell-based MDM2 ubiquitination luciferase reporter, 2 h; 0 = plate control, 100 = twice control, blank-subtracted. signal enhancement, % at 5 µM. 210,000 tested, 0.11% active;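 active = signal enhancement of 30% or more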;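 also: luminescence tracks abundance of the self-degrading MDM2-luciferase fusion protein; higher signal means inhibition of MDM2 E3 ligase activity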
Target sequence (Q00987 whole entry, looked up, the tested form may be a part): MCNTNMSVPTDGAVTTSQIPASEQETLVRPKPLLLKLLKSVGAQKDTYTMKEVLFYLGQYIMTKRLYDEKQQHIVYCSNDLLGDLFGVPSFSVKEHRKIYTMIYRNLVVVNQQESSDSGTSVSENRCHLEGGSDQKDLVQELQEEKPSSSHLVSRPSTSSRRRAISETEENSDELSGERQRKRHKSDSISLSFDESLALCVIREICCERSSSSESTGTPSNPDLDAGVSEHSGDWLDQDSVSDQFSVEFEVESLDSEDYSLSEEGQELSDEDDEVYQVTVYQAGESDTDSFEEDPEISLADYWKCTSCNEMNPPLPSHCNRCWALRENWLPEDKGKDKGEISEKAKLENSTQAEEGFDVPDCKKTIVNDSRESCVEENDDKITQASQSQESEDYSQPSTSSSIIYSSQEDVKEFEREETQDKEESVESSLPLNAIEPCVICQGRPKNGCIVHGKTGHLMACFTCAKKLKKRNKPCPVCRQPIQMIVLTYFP
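System: stable MDM2–luciferase fusion reporter cells / Input: 2000 cells seeded into each well / Schedule: 4 h settle plus 2 h compound, 37 °C / Compound: single-point 5 µM / Buffer or medium: cells held in DMEM / Benchmarks: control and blank well means / Evaluation: percent signal gain over controls, blank-subtracted / Measured by: luciferase luminescence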
Hsp70 activator: transcriptional activators of Hsp70. HeLa Hsp70 promoter luciferase reporter, luminescence; scaled: vehicle 0, proteasome-inhibitor control 100%. 200,000 tested, 0.04% active. activation, % at 10 µM;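 active = activation above the mean across all tested compounds plus 3 SD, cutoff set per campaign, cut at about 5.5% in these data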;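 also: 100% = MG132 at 30 µM as the positive control and 0% = DMSO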
Rad51 HR inh: blocks human Rad51 in homologous recombination; 200,000 tested, 0.085% active; Q06609; inhibition, % at 10 µM; hRad51 DNA strand exchange, fluorescence dequenching;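 active = inhibition above 40% at the single screening dose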;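 also: 0% = DMSO control wells and 100% = blanks with heterologous ssDNA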
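Material: hRad51 filaments on single-stranded DNA; Reagent: Donor/quencher-labelled 47-bp dsDNA substrate; Compound: 10 µM final, single point; Schedule: 37 °C 15-min filament assembly, 30-min compound preincubation, 15-min exchange; Technique: FRET fluorescence, excitation 485 nm, emission 520 nm; Benchmarks: control wells and blank wells on each plate.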
HSF-1 act: increases HSF-1 driven luciferase reporter signal. NIH3T3-HGL HSF-1 luciferase reporter, MG132, 8 h; 100% = twice DMSO control signal. activation, % at 9 µM. 300,000 tested, 1.7% active. AID 504408;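 active = mean replicate activation of at least 50% with a set share of replicates each reaching 50%; inconclusive = only one of those two conditions met; inactive = mean below 50% and too few replicates reaching it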;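 also: 0% = median of the neutral control wells and 100% = twice that signal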
* hit, by the source's call; i = inactive; u = inconclusive; x = no result shown. A selection: hits, their analogues and other compounds. The true share with any hit is near 2.6%.

SMILES	HSV augment	HSF1 inhib	Mdm2 ligase inh	Hsp70 activator	Rad51 HR inh	HSF-1 act
O=C(CCC1CCCC1)NCc1ccccn1	i	-3	-5	0	-2	6
COc1ccc(C)cc1NC(=O)C1CC(=O)N(Cc2ccco2)C1 (configuration not stated)	i	-4	-19	0	2	-19
N#CC1=C(N)Oc2c(ccc3ccccc23)C1c1ccsc1 (configuration not stated)	x	45	-10	0	x	65*
O=c1cc(COc2ccc(Cl)c(Cl)c2)nc2sccn12	i	35	-5	x	-15	57*
Cc1nc(CN2CCN(Cc3nc(C(c4ccccc4)c4ccccc4)no3)CC2)cs1	i	29	-9	0	x	69*
COc1ccc(CNS(=O)(=O)NCc2ccc(C)cc2)cc1	x	2	21	0	0	8
CC(C)N1C(=O)CN(C2CCCCCC2)C(=O)C1c1ccccc1F (configuration not stated)	i	-56*	11	0	-11	-64
Nc1ccc2oc(C3CCCCC3)nc2c1	i	-91*	-8	0	x	-93
Cc1nn(CCC(=O)N2CCN(S(=O)(=O)c3ccccc3)CC2)c(C)c1C	x	0	x	x	x	11
COc1ccc(C(=O)Nn2c(SCC(=O)c3ccccc3)nc3ccccc3c2=O)cc1	x	-59*	-58	0	x	-60
CC(=O)O/N=C(\N)c1cnn2c(C(F)(F)F)cc(C(F)(F)F)nc12	i	-6	-11	x	-8	9
CCOC(=O)N1CCN(C(=O)CCl)CC1	i	-1	-5	0	26	8
C(=N\Nc1nc2ccccc2s1)/c1ccccn1	i	-87*	-90	x	-9	-88
O=C(NC(Cc1ccccc1)C(=O)O)/C(=C/c1ccc(Br)cc1)NC(=O)c1ccc(Br)o1 (configuration not stated)	x	-4	x	x	x	-15
CCCOc1ccc(CSc2nc3ccccc3[nH]2)cc1	x	27	-50	0	x	35
CCN(CC)c1ccc(/C=N/Nc2nc3ccccc3[nH]2)cc1	i	269	1	4	-1	431*
O=c1c2c(nc3cc(-c4cccc(F)c4)[nH]n13)CCC2	i	16	-31	0	-5	52*
Cc1nc(-c2ccc(NC(=O)Cc3ccccc3)cc2)cs1	x	29	x	x	x	57*
O=C(CCCCCN1C(=O)c2ccccc2C1=O)Oc1ccc2c3c(c(=O)oc2c1)CCC3	i	-12	-6	0	-4	2
CC(C)(C)c1ccc(C(=O)Nc2cccc3c(=O)[nH][nH]c(=O)c23)cc1	x	-61*	-42	-1	x	-61
O=C(Cc1cc2ccccc2o1)NCc1ccc(F)cc1	x	-3	x	x	x	16
Cc1ccc(SCc2[nH]nc3c2C(c2ccc(C)o2)C(C#N)=C(N)O3)cc1 (configuration not stated)	i	-66*	-1	0	x	-74
O=C(CN1C(=O)/C(=C/c2cccc(Br)c2)SC1=S)N1CCCC1	i	2	-8	0	-6	-14
Cc1csc(NC(=O)/C=C/c2ccc(C)o2)n1	i	19	-23	0	-18	30
COCC(C)NC(=O)c1noc2c1CCc1cc(OC)ccc1-2 (configuration not stated)	i	49	-14	0	5	71*
SMILES	HSV augment	HSF1 inhib	Mdm2 ligase inh	Hsp70 activator	Rad51 HR inh	HSF-1 act
CC(C)Cn1c(=O)c2ccccc2n2c(SCC(=O)N3c4ccccc4CC3C)nnc12 (configuration not stated)	i	3	-4	0	-5	27
O=C(NCCNC(=O)c1ccccc1Cl)c1ccco1	x	-3	x	x	x	19
COc1cc(NC(=O)c2cccs2)c(C(=O)OCC(=O)c2cc(C)n(-c3ccc(F)cc3)c2C)cc1OC	i	-64*	-32	0	-1	-68
NC(=S)NC(c1ccccc1)c1ccncc1 (configuration not stated)	x	-3	x	x	x	7
Cc1cc(C)cc(NC(=O)Nc2ccc3ccccc3n2)c1	i	-1	-7	x	8	6
Nn1c(SCc2ccccc2)nnc1-c1ccco1	i	-68*	-15	0	3	-74
CCOc1cc(S(=O)(=O)NCCCn2ccnc2)ccc1Cl	x	-9	x	x	x	-14
O=C(Cn1ncc(Cl)c(Cl)c1=O)N1CCN(S(=O)(=O)c2ccc3ccccc3c2)CC1	i	61	-5	1	-3	76*
O=C(CSC1=NNC(c2ccccn2)S1)Nc1ccccc1 (configuration not stated)	i	-62*	23	x	1	-67
O=C(CN1CCCCCC1)NCc1ccccc1	i	x	-8	0	-2	x
CCCCC[C@H](O)/C=C/[C@H]1C=CC(=O)[C@@H]1C/C=C\CCCC(=O)O	i	x	x	0	0	x
O=C(CSc1nnc(NC(=O)C2CCC2)s1)Nc1ccccc1F	x	3	x	x	x	-1
CC(C)(C)n1ncc2c(=O)n(CC(=O)c3ccccc3)cnc21	i	17	-4	1	3	24
CCc1ccc(NC(=O)CN(c2ccccc2)S(=O)(=O)N(C)C)cc1	i	13	-11	0	7	60*
Oc1ccc(-c2nc3ccc4ccccc4c3c3c2CCC3)cc1O	i	25	-9	0	-6	61*
Cc1cnc(NC(=O)c2cc3ccccc3o2)s1	i	11	-55	0	2	41
CC(/C=N/N1C(=O)CSC1=S)=C\c1ccccc1	i	-7	-5	0	5	0
CC(C)C[C@@H](CC#N)N1CCN(Cc2ccccc2)CCC1=O	x	-61*	x	x	x	-69
Cc1ccc(C(=O)N/C(=C\c2cn(C)c3ccccc23)C(=O)NCCCN2CCOCC2)cc1	x	0	x	x	x	-1
COc1cc(/C=N/N2CCN(C3c4ccccc4-c4ccccc43)CC2)cc(OC)c1OC	i	48	-17	0	8	103*
N/C(=N\OC(=O)COc1ccc(Br)cc1Cl)c1ccccn1	i	13	-22	0	2	51*
O=S1(=O)NC(=NCC(c2ccco2)N2CCCCC2)c2ccccc21 (configuration not stated)	i	38	2	x	-5	85*
OCC1(CCCc2ccccc2)CCN(C2CCSCC2)CC1	i	23	-8	0	-2	74*
COc1ccc(-c2nc(C#N)c(N3CCCCCC3)o2)cc1	i	1	-11	0	5	-2
O=C(CN1C(=O)c2ccccc2C1=O)NCCc1c[nH]c2ccc(Cl)cc12	i	7	-10	0	1	11
CS(=O)(=O)/C(C#N)=C/c1c(-c2ccccc2)nc2n1CCS2	i	1	3	x	2	5
CCOC(=O)c1c(NC(=O)CSc2nnc(-c3c[nH]c4ccccc34)n2CCOC)sc2c1CCCC2	x	10	x	0	x	10
